The nature of data set [1]: Area under the curve during systemic administration. Also noted: concentration or dose not given beside the values. To be noted: other: systemic administration. The format is ADME.
A short description of data set [2]: Biological half-life in the rat. Type of data set: ADME, organism-based. To be noted: in vivo. A digest of the protocol: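 Half-life determined after intravenous dosing in rats.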
Data set [3] concerns the target Protein farnesyltransferase (Bos taurus, UniProt P29702+P49355). The data set can be described thus: In vitro inhibition of farnesyltransferase purified from bovine brain using scintillation proximity assay.
The subject of a further data set is NIH3T3. The data set is described as follows: In Vitro inhibition of Ha-Ras procession by using subconfluent NIH3T3 ras-transformed cells. The format is functional. The conditions noted are these: Mus musculus, read-out: ED50 (the source's name).
Data set [4] in a line: Portal vein area under the curve after intraduodenal administration. Also noted: concentration or dose not given beside the values.

This is an account of results in ChEMBL document CHEMBL1132658, “Second-generation peptidomimetic inhibitors of protein farnesyltransferase demonstrating improved cellular potency and significant in vivo efficacy” (J Med Chem, 1999).

For `CSCC[C@H](NC(=O)c1ccc(CN(Cc2ccccc2)c2cccnc2)cc1-c1ccccc1C)C(=O)O`, the AUC is 500 ng·h/mL in data set [1] and 3000 ng·h/mL in data set [4]. In addition, the half-life in data set [2] was 49.8 min. It took 0.1 nM to reach half-maximal inhibition in data set [3] (IC50). In addition, in the data set on NIH3T3, the EC50 worked out at 13 nM.

Take `CSCC[C@H](NC(=O)c1ccc(CN(C(=O)Cc2ccccc2)c2cccnc2)cc1-c1ccccc1C)C(=O)O`: in data set [3], 39 nM corresponded to half-maximal inhibition (IC50). For the same compound, the EC50 with NIH3T3 was more than 1000 nM.

Take `CCCCCc1cc(C(=O)N[C@@H](CCSC)C(=O)O)c(-c2ccccc2C)cc1COc1cccnc1`: it took 2 nM to reach half-maximal inhibition in data set [3] (IC50). Also, the EC50 in the data set on NIH3T3 worked out at 1000 nM.

Regarding `CSCC[C@H](NC(=O)c1ccc(CN(Cc2ccccc2)Cc2cncs2)cc1-c1ccccc1C)C(=O)O`, the AUC in data set [1] came to 1600 ng·h/mL; in data set [4], 3200 ng·h/mL. In data set [2], the half-life is less than 24 min. For the same compound, the midpoint of inhibition in data set [3], the IC50, lay at 0.4 nM. Besides, the EC50 with NIH3T3 worked out at 300 nM.

The compound `CSCC[C@H](NC(=O)c1cc(Cc2ccccc2)c(COc2cccnc2)cc1-c1ccccc1C)C(=O)O` yielded an IC50 in data set [3] of 1 nM. In the data set with NIH3T3, the EC50 is more than 1000 nM.

Consider `CSCC[C@H](NC(=O)c1cc(-c2cccs2)c(COc2cccnc2)cc1-c1ccccc1C)C(=O)O`, for which 510 nM corresponded to half-maximal inhibition in data set [3] (IC50).

As to `CCc1cc(C(=O)N[C@@H](CCSC)C(=O)O)c(-c2ccccc2C)cc1COc1cccnc1`, 11 nM corresponded to half-maximal inhibition in data set [3] (IC50). The EC50 in the data set on NIH3T3 was less than 10000 nM.

As to `CSCC[C@H](NC(=O)c1ccc(CN(Cc2cc(F)cc(F)c2)Cc2cncs2)cc1-c1ccccc1C)C(=O)O`, the AUC in data set [1] was found to be 300 ng·h/mL; in data set [4], 2400 ng·h/mL. Moreover, the half-life in data set [2] is 67.8 min. The IC50 in data set [3] was 0.2 nM. For the same compound, in the data set with NIH3T3, the EC50 worked out at 500 nM.

`CSCC[C@H](NC(=O)c1ccc(CN(Cc2ccccc2)Cc2cscn2)cc1-c1ccccc1C)C(=O)O` gave an IC50 in data set [3] of 16 nM. In addition, the EC50 in the data set on NIH3T3 was more than 1000 nM.

With `CSCC[C@H](NC(=O)c1cc(-c2ccc(C)cc2)c(COc2cccnc2)cc1-c1ccccc1C)C(=O)O`, the IC50 in data set [3] turned out to be 370 nM.

For the compound `CSCC[C@H](NC(=O)c1ccc(CN(Cc2ccccc2)c2cnccn2)cc1-c1ccccc1C)C(=O)O`, the values for the exposure (AUC) in data set [1] and in data set [4] were 900 ng·h/mL and 1800 ng·h/mL, respectively. In data set [2], this compound showed a half-life of less than 24 min. This compound also showed a 50% inhibitory concentration (IC50) in data set [3] of 0.8 nM. Besides, the EC50 in the data set with NIH3T3 came to 50 nM.

For `CSCC[C@H](NC(=O)c1ccc(CN(CC2CCCCC2)c2cccnc2)cc1-c1ccccc1C)C(=O)O`, the AUC in data set [1] is 100 ng·h/mL; in data set [4] it was 1000 ng·h/mL. In data set [2], this compound yielded a half-life of less than 24 min. Besides, the IC50 in data set [3] was determined as 0.1 nM. Also, the EC50 in the data set on NIH3T3 turned out to be 10 nM.

For `CSCC[C@H](NC(=O)c1ccc(CN(Cc2ccccc2)c2cncnc2)cc1-c1ccccc1C)C(=O)O`, the AUC in data set [1] turned out to be 20 ng·h/mL; in data set [4] it was 10400 ng·h/mL. Moreover, the half-life in data set [2] was 30 min. Moreover, in data set [3], half-maximal inhibition (IC50) was put at 0.4 nM. For the same compound, the EC50 with NIH3T3 was 90 nM.

In the case of `CSCC[C@H](NC(=O)c1ccc(CNc2cccnc2)cc1-c1ccccc1C)C(=O)O`, the IC50 in data set [3] turned out to be 0.4 nM. Moreover, the EC50 in the data set with NIH3T3 was 3000 nM.

As for `CSCC[C@H](NC(=O)c1cc(-c2cc(Cl)cc(Cl)c2)c(COc2cccnc2)cc1-c1ccccc1C)C(=O)O`, the IC50 in data set [3] was 95 nM.

On to `CSCC[C@H](NC(=O)c1ccc(COc2cccnc2)cc1-c1ccccc1C)C(=O)O`, for which the EC50 in the data set with NIH3T3 is 400 nM.

Consider `CSCC[C@H](NC(=O)c1ccc(CN(Cc2cc(F)cc(F)c2)c2cccnc2)cc1-c1ccccc1C)C(=O)O`, for which the AUC in data set [1] was 140 ng·h/mL; in data set [4], 3560 ng·h/mL. This compound also gave a half-life in data set [2] of 60 min. Besides, half-maximal inhibition in data set [3] (IC50) required 1.4 nM. Further, the EC50 with NIH3T3 came to 50 nM.

For the compound `CSCC[C@H](NC(=O)c1cc(CCc2ccccc2)c(COc2cccnc2)cc1-c1ccccc1C)C(=O)O`, the midpoint of inhibition in data set [3], the IC50, lay at 0.5 nM. In the data set with NIH3T3, the EC50 worked out at 1000 nM.

The compound `CSCC[C@H](NC(=O)c1ccc(CN(C(=O)c2ccccc2)c2cccnc2)cc1-c1ccccc1C)C(=O)O` showed an IC50 in data set [3] of 53 nM. Also, the EC50 in the data set on NIH3T3 is more than 1000 nM.

For `CSCC[C@H](NC(=O)c1ccc(CN(Cc2ccccc2)c2ccccc2)cc1-c1ccccc1C)C(=O)O`, the values for the AUC in data set [1] and in data set [4] were 600 ng·h/mL and 1900 ng·h/mL, respectively. Besides, the half-life in data set [2] is 48 min. Also, half-maximal inhibition in data set [3] (IC50) required 1.4 nM. Moreover, in the data set on NIH3T3, the EC50 was 400 nM.

In data set [3], `CSCC[C@H](NC(=O)c1cc(CC(C)C)c(COc2cccnc2)cc1-c1ccccc1C)C(=O)O` gave an IC50 of 29 nM. Besides, in the data set with NIH3T3, the EC50 is more than 10000 nM.

`CSCC[C@H](NC(=O)c1ccc(CN(Cc2ccccc2)c2cncc(F)c2)cc1-c1ccccc1C)C(=O)O`: the results for the AUC in data set [1] and in data set [4] were 400 ng·h/mL and 2400 ng·h/mL, respectively. In data set [2], this compound showed a half-life of less than 24 min. Moreover, in data set [3], half-maximal inhibition (IC50) was put at 0.1 nM. Besides, the EC50 in the data set on NIH3T3 came to 30 nM.

`CSCC[C@H](NC(=O)c1cc(CC2CCCCC2)c(COc2cccnc2)cc1-c1ccccc1C)C(=O)O` yielded an IC50 in data set [3] of 12 nM. Further, the EC50 in the data set with NIH3T3 was 1000 nM.

`CSCC[C@H](NC(=O)c1ccc(CN(Cc2ccccc2)Cc2nccs2)cc1-c1ccccc1C)C(=O)O`: in data set [3], half-maximal inhibition (IC50) required 7 nM. Further, in the data set on NIH3T3, the EC50 is more than 1000 nM.

Take `CSCC[C@H](NC(=O)c1ccc(CN(c2cccnc2)S(=O)(=O)c2ccccc2)cc1-c1ccccc1C)C(=O)O`: the IC50 in data set [3] was determined as 7 nM.

For `CSCC[C@H](NC(=O)c1ccc(CN(Cc2cc(F)cc(F)c2)c2ccccc2)cc1-c1ccccc1C)C(=O)O`, the AUC was 10800 ng·h/mL in data set [1] and 14300 ng·h/mL in data set [4]. This compound gave a half-life in data set [2] of 114 min. Moreover, in data set [3], the midpoint of inhibition, the IC50, lay at 0.4 nM. Besides, the EC50 in the data set on NIH3T3 worked out at 1000 nM.

For `CCCCc1cc(C(=O)N[C@@H](CCSC)C(=O)O)c(-c2ccccc2C)cc1COc1cccnc1`, the midpoint of inhibition in data set [3], the IC50, lay at 11 nM.

For orientation: AUC means concentration integrated over time. The term half-life denotes the time in which the quantity being followed falls by half. By IC50 is commonly meant the concentration that gives 50% inhibition.
